Screening results as filed in PubChem BioAssay.
Compounds with a hit are over-represented: about 1.5% of the library has one in this group of screens.
TPT1 inh – blocks Candida albicans tRNA 2'-phosphotransferase | inhibition, % at 5 µM | AID 1962 | recombinant caTPT1, FP RNA substrate dephosphorylation | 0.81% of 300,000 active;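 active = inhibition above the mean of all tested compounds plus 3 SD, set per screening campaign, cut at about 24% in these data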
CSN deneddyl inh – CSN deneddylation inhibition; Q92905; Purified CSN, SCF-Nedd8-OG deneddylation, fluorescence polarization; inhibition, % at 12.5 µM; 0.38% of 360,000 active;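 active = pattern-corrected inhibition above about 35%, with an unprinted fluorescence ratio check between 0.5 and 1.5, limit read from the data, passing the limit was not always enough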
Target sequence (Q92905 whole entry, looked up, one chain of several): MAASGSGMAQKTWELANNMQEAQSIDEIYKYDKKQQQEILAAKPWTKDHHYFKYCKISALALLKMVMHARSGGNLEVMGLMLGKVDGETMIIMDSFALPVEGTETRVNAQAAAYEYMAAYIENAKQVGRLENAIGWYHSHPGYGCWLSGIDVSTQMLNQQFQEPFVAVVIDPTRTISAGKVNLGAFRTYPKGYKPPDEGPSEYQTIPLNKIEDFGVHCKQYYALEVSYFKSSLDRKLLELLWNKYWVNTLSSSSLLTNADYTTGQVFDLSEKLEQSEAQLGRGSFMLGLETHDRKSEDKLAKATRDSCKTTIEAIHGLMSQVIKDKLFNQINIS
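Assay system: HEK293T-derived human Csn5 enzyme; quantity: 0.24 nM enzyme; medium: Tris/NaCl/DTT buffer, pH 7.5; also added: substrate SCFSkp2-Nedd8OG, 10 nM; doses: 12.5 µM compound; schedule: 90 min reaction at room temperature; signal: FP; read-out: % inhibition of substrate cleavage by Csn5; benchmarks: substrate-only high control, full reaction low control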
Rpn11 block – blocks the human proteasome subunit Rpn11; calls only at 20 µM; human 26S proteasome, Ub4-pepOG fluorescence polarization; 20S core pre-blocked with epoxomicin; 0.59% of 360,000 active; AID 588493; O00487;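 active = inhibition at 20 µM, scaled to each plate's controls, above about 33%, limit read from the data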
HNF4A DNA FP – change in binding of human HNF4 alpha to DNA; activity change, % at 10 µM; 0.3% of 360,000 active; HNF4a-FITC DNA binding, fluorescence polarization, 1 h; in the data active = activity change above about 30%, passing the limit was not always enough
Each line names hits and unclear results; the compound was inactive in the other large screens.

COc1cc2oc(=O)cc(CN3CCCC3)c2cc1Cl	none (no result: TPT1 inh)
CC(C)Oc1ccc(C(=O)Nc2ccc(N3CCCCC3)cc2)cc1	HNF4A DNA FP 82
O=C(CSc1ncccn1)NC(=O)NC1CCCC1	none (no result: TPT1 inh)
CCCN(CC(=O)Nc1ccccc1C)C(=O)c1cccc(S(=O)(=O)N2CCN(c3ccccc3)CC2)c1	none
O=C(NCc1ccccc1C(F)(F)F)c1cccc2c1C(=O)c1ccc(N3CCOCC3)cc1S2(=O)=O	none (no result: TPT1 inh)
CCCCn1c(/N=C/c2ccc3c(c2)OCO3)nc2ccccc21	none
COP(=O)(OC)c1nc(-c2cccc3ccccc23)oc1NCc1ccccc1	CSN deneddyl inh 85
CC(C)n1ncc2c(C(=O)Nc3ccc(S(C)(=O)=O)cc3)cc(C3CC3)nc21	none (no result: TPT1 inh)
O=C(Cn1nnc2ccccc21)Nc1ccccc1[N+](=O)[O-]	none
Nc1[nH]c(C(=O)c2ccccc2)c(-c2ccccc2Br)c1C(=O)c1ccccc1	none (no result: TPT1 inh, Rpn11 block)
COc1ccc(-c2cc(CCC(=O)N3CCN(c4cc(C)ccc4C)CC3)[nH]n2)cc1	none (no result: TPT1 inh)
Cn1c(CBr)c(C(=O)c2ccc([N+](=O)[O-])cc2)c(=O)n(C)c1=O	none
CCN(CC)C(=O)c1sc2nc(-c3cccs3)cc(-c3ccc(Cl)cc3)c2c1N	Rpn11 block active
CCOc1ccc(C(C)C)cc1S(=O)(=O)n1ccnc1C	CSN deneddyl inh 73
COc1ccc(/C=C2\SC(N3CCCCC3)=NC2=O)cc1OC	none
O=c1[nH]c2cc3c(cc2cc1C(c1nnnn1C1CCCCC1)N1CCSCC1)OCCO3 (centres undefined)	CSN deneddyl inh 37
c1nc(NC2CCCCC2)c2[nH]cnc2n1	CSN deneddyl inh 45
CCOC(=O)c1cnc(-n2cc(C)cn2)nc1NCc1ccc2c(c1)OCO2	HNF4A DNA FP 48
COc1cc(C2C(C(=O)/C=C/c3ccccc3)=C(O)C(=O)N2c2ccccn2)ccc1O (centres undefined)	HNF4A DNA FP 40 (not shown: Rpn11 block)
CCCOc1ccc(-c2nn(-c3ccccc3)cc2/C=C2\SC(N)=NC2=O)cc1	none
COc1ccc(/C(O)=C/c2nc3ccc(C(=O)NCCc4cccc(C)c4)cc3[nH]c2=O)cc1OC	TPT1 inh 67, HNF4A DNA FP 44 (not shown: Rpn11 block)
Cc1cc(C)c(C(N)=O)c(SCC(=O)c2cc(C)n(-c3cc(C)on3)c2C)n1	none (no result: TPT1 inh)
CN1CCN(NC(=O)c2cn(-c3ccccc3)nc2-c2cccc(Br)c2)CC1	HNF4A DNA FP 46
CCCCn1c(NC(=O)c2ccco2)c(S(=O)(=O)c2ccc(C)cc2)c2nc3ccccc3nc21	CSN deneddyl inh 54, HNF4A DNA FP 68 (not shown: TPT1 inh, Rpn11 block)
Cc1cccn2c(=O)c(C=C(C#N)C#N)c(N3CCN(C)CC3)nc12	none
Cc1ccccc1NS(=O)(=O)c1ccc(C(=O)OCC(=O)NCC(C)C)cc1	HNF4A DNA FP 31
O=C1NC(=S)S/C1=C\c1ccc(SCc2ccco2)o1	TPT1 inh 90, Rpn11 block active
COc1cc(/C=C/C(=O)/C=C(O)/C=C/c2ccc(O)c(OC)c2)ccc1O	HNF4A DNA FP 117 (not shown: TPT1 inh, Rpn11 block)
COc1ccc(NC(=O)C/C(C)=N/NC(=O)c2cnccn2)cc1	HNF4A DNA FP 30
COc1ccc(-c2cc(=O)oc3c(C)c(OCC(=O)Nc4cccnc4)ccc23)cc1	CSN deneddyl inh 90
CCN1/C(=C/c2ccc3ccccc3[n+]2CC)C=Cc2ccccc21	HNF4A DNA FP 44
O=C(Cc1ccc(NC(=O)C2CCN(C(=O)C3CCCCC3)CC2)cc1)Nc1ccc(C(=O)N2CCOCC2)cc1	none (no result: TPT1 inh)
CN(CC(=O)Nc1cccc(F)c1)C(=O)c1cc(-c2ccco2)nc2ccccc12	CSN deneddyl inh 55
CNS(=O)(=O)c1cccc(C(=O)OCC(=O)c2ccc3[nH]c(=O)[nH]c3c2)c1	CSN deneddyl inh 54 (no result: TPT1 inh)
Cc1ccc(-c2ccc(S(=O)(=O)N3CCCC3)cc2)cc1	none
Cc1ccnc(NS(=O)(=O)c2ccc(NC(=O)Cc3c(F)cccc3Cl)cc2)n1	HNF4A DNA FP 48
COc1ccc(-c2csc(C(C)(O)c3ccc(F)c(F)c3)n2)cc1OC (centres undefined)	none (no result: TPT1 inh)
COCCn1c(SCC(=O)c2ccc3c(c2)OCCO3)nnc1C(C)C	CSN deneddyl inh 84
O=C(N/N=C/c1ccc([N+](=O)[O-])cc1)c1cc2ccccc2o1	none
Cc1sc2ncn(CC(=O)NCCCC(=O)N3CCN(c4ccccc4)CC3)c(=O)c2c1C	CSN deneddyl inh 76
O=C(N1CCCCC1)C1(c2ccccc2)CCCCC1	CSN deneddyl inh 37
S=C(Nc1ccc(Cl)cc1)N1CCOCC1	CSN deneddyl inh 42
